# Reference: ChEMBL document CHEMBL4229550, “An antimycobacterial pleuromutilin analogue effective against dormant bacilli” (Bioorg Med Chem, 2018)
# Columns and labels:
# [1] = Apparent permeability from basolateral to apical side in human Caco2 cells at 10 uM after 2 hrs by LC-MS/MS analysis; format: ADME, cell-based; details: caco-2, 2 h
# [2] = tested on: Mycobacterium tuberculosis; test: Antibacterial activity against Mycobacterium tuberculosis Erdman infected in Balb/c mouse assessed as reduction in bacterial load in lungs at 50 mg/kg, po for 3 weeks starting from 10 days post infection measured on day 21 post infection; format: functional, Erdman = ATCC 35801
# Summary of the method: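 Female BALB/c mice, 7–8 weeks old, are aerosol-infected with Mtb Erdman. From day 10 they receive oral gavage in water for three weeks, in groups of 5. Lungs and spleens are harvested at day 21 post-infection and plated for CFU. Efficacy is the log10 reduction in lung burden versus untreated (vehicle) controls.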
# [3] = tested on: Escherichia coli; test: Antibacterial activity against Escherichia coli ATCC 10798 incubated for 24 hrs under aerobic condition by MABA; format: functional; details: ATCC 10798, 24 h, read-out: MIC100
# Summary of the method: (§1)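 Mid-log cultures at OD 0.5 were exposed to serial dilutions under aerobic conditions at 37 °C for 24 h. Resazurin was then added from a 0.08% stock for 1 h. MIC100 was the lowest concentration where the dye stayed blue (pink means growth). Absorbance was also read at 570 and 600 nm.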
# [4] = tested on: Enterococcus faecalis; test: Antibacterial activity against Enterococcus faecalis ATCC 349 incubated for 24 hrs under aerobic condition by MABA; format: functional; details: ATCC 349, 24 h, read-out: MIC100; summary of the method: as §1
# [5] = tested on: Staphylococcus aureus; test: Bactericidal activity against Staphylococcus aureus BAA 1683 incubated for 24 hrs under aerobic condition by MABA; format: functional; details: BAA 1683, 24 h
# [6] = tested on: Clostridioides difficile; test: Bactericidal activity against Clostridium difficile ATCC 700057 incubated for 24 hrs […] by MABA; format: functional; details: ATCC 700057, 24 h
# [7] = tested on: Bacillus subtilis; test: Antibacterial activity against Bacillus subtilis ATCC 6051 incubated for 24 hrs under aerobic condition by MABA; format: functional; details: ATCC 6051, 24 h, read-out: MIC100; summary of the method: as §1
# [8] = Tmax in Balb/c mouse at 30 mg/kg, po; format: ADME, organism-based; details: in vivo
# Summary of the method: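 Single 30 mg/kg oral dose in six BALB/c mice; serum half-life and tmax are derived from the concentration–time profile.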
# [9] = tested on: Staphylococcus aureus; test: Bactericidal activity against Staphylococcus aureus incubated for 24 hrs under aerobic condition by MABA; format: functional
# [10] = Efflux ratio of apparent permeability in human Caco2 cells at 10 uM after 2 hrs by LC-MS/MS analysis; format: ADME, cell-based; details: caco-2, 2 h
# [11] = Half life in Sprague-Dawley rat liver microsomes at 500 ng/ml preincubated for 5 mins followed by NADPH addition by C-MS/MS analysis; format: ADME, microsome
smiles,measurement,setting,value
CC[C@]1(C)C[C@@H](OC(=O)CSC(C)(C)CNC(=O)[C@H](N)CC(C)C)[C@]2(C)[C@H](C)CC[C@]3(CC[C@@H](O)[C@H]32)[C@@H](C)[C@@H]1O,Papp,[1],18.3 ×10⁻⁶ cm/s
same,log(activity),[2],0.03
same,MIC,[3],12.5 µg/mL
same,MIC,[4],> 25 µg/mL
same,MBC,[5],> 25 µg/mL
same,MBC,[6],1.56 µg/mL
same,MIC,[7],25 µg/mL
same,Tmax,[8],49.8 min
same,MBC,[9],1.56 µg/mL
same,Ratio,[10],5.44
same,t1/2,[11],> 60 min
